In ChEMBL document CHEMBL1145520, “RAS-RAF-MEK-dependent oxidative cell death involving voltage-dependent anion channels” (Nature, 2007):
The source made the active and inactive calls. The calls are words filed in the database; no cut-off is given here.

Experiments:
[1] = Induction of cell death in human MES-SA cells; format: functional, cell-based
BJ [2] = assay: Induction of cytochrome c release in cytosolic fraction of human BJ cells expressing TERT, LT, ST and RAS G12V mutant genes at 20 ug/ml; format: functional, cell-based
Procedure, shortened: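 BJ-TERT/LT/ST/RASV12 cells seeded 3 × 10^6 per dish, incubated overnight at 37 °C, 5% CO2, then exposed to erastin 20 µg/ml for 6–26 h. Fractionated on ice by needle lysis: nuclei spun out at 400g, mitochondria pelleted at 10,500g. Cytochrome c detected by western blot in cytosolic and mitochondrial fractions.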

HOS = assay: Induction of cell death in human HOS cells; format: functional, cell-based
BJ [3] = assay: Induction of pro-caspase 3 cleavage in human BJ cells expressing TERT, LT, ST and RAS G12V mutant genes; format: functional, cell-based
Procedure, shortened: (§1)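 Cells either untreated, given staurosporine, or given erastin for 6–10 h, then lysed in HEPES pH 7.4 buffer with phosphatase and protease inhibitors. Lysates run on SDS-PAGE, blotted to PVDF, probed with antibodies detecting active caspase-3, with actin as loading control. Bands read on infrared imager.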

HT-1080 [4] = assay: Induction of pro-caspase 3 cleavage in human HT1080 cells; format: functional, cell-based; procedure, shortened: as §1
A673 [5] = assay: Induction of PARP1 cleavage in human A673 cells; format: functional, cell-based
Procedure, shortened: (§2)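 Cells were left untreated or given staurosporine or erastin for 6 or 8 h. Lysates were analysed by western blot for full-length and cleaved PARP1, with actin as loading control.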

BJ [6] = assay: Induction of cell death in human BJ cells expressing TERT, LT, ST and RAS G12V mutant genes in presence of MEK inhibitor by trypan blue exclusion method; format: functional, cell-based
Procedure, shortened: (§3)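 BJ-TERT/LT/ST/RASV12 cells were co-treated for 48 h with 1.5 µM erastin plus 20 µM U0126, 10 µM MEK inhibitor I or 50 µM MEK1/2 inhibitor. Viability was measured by automated Trypan blue exclusion of trypsinized cells resuspended in growth medium; n = 2 or 3.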

BJ [7] = assay: Induction of cell death in human BJ cells expressing TERT, LT, ST and RAS G12V mutant genes at 13 uM; format: functional
SK-LMS-1 = assay: Induction of cell death in human SKLMS1 cells; format: functional, cell-based
[8] = molecular target: T1, Mitogen-activated protein kinase; ERK1/ERK2 (Homo sapiens) (UniProt P27361+P28482); assay: Effect on ERK1/2 phosphorylation in human TC32 cells by Western blot; format: cell-based
Procedure, shortened: (§4)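 Washed cells were lysed in pH 7.4 HEPES buffer containing orthovanadate, NaF, pyrophosphate, β-glycerophosphate and protease inhibitors. Lysates were run on SDS-PAGE, transferred to PVDF and blocked 1 h at room temperature. Blots were probed with a multiplex phospho-signalling antibody cocktail and read by infrared fluorescence scanning.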

BJ [9] = assay: Induction of cell death in human BJ cells expressing TERT, LT, ST and RAS G12V mutant genes cells in presence of PD-98059 by trypan blue exclusion method; format: functional, cell-based
HL-60 = assay: Induction of cell death in human HL60 cells; format: functional
[10] = molecular target: T1, Mitogen-activated protein kinase; ERK1/ERK2 (Homo sapiens); assay: Effect on ERK1/2 phosphorylation in human BJ cells expressing TERT, LT, ST and RAS G12V mutant genes cells by Western blot; format: cell-based; procedure, shortened: as §4
SW982 = assay: Induction of cell death in human SW982 cells; format: functional
SK-ES1 = assay: Induction of cell death in human SK-ES-1 cells; format: functional, cell-based
BJ [11] = assay: Increase in intracellular oxidative species in human BJ cells expressing TERT, LT, ST and RAS G12V mutant genes cells at 4.6 uM; format: functional, cell-based
Procedure, shortened: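 Cells seeded at 3 × 10^5 per 60 mm dish were grown overnight, then exposed to 4.6 erastin for 2–12 h; H2O2 for 5 min served as positive control. Cells were loaded with H2DCF-DA for 10 min, trypsinized, PBS-washed and stained with propidium iodide. Read-out was flow cytometry as percent of cells with DCF fluorescence in gate M1; n = 2.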

HT-1080 [12] = assay: Induction of cell death in human HT1080 cells in presence of MEK 1/2 inhibitor by trypan blue exclusion method; format: functional, cell-based
[13] = molecular target: T1, Mitogen-activated protein kinase; ERK1/ERK2 (Homo sapiens); assay: Effect on ERK1/2 phosphorylation in human HL60 cells by Western blot; format: cell-based; conditions: HL-60; procedure, shortened: as §4
[14] = Induction of cell death in human Hs925.T cells; format: functional, cell-based
HeLa [15] = assay: Induction of PARP1 cleavage in human HeLa cells; format: functional, cell-based; procedure, shortened: as §2
HT-1080 [16] = assay: Induction of cell death in human HT1080 cells in presence of U0126 by trypan blue exclusion method; format: functional, cell-based
[17] = Induction of cell death in human MX2 cells; format: functional, cell-based
BJ [18] = assay: Induction of mitochondrial structural integrity loss in human BJ cells expressing TERT, LT, ST and RAS G12V mutant genes cells at 37 uM after 10 hrs; format: functional, cell-based
Procedure, shortened: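 BJ-TERT/LT/ST/RASV12 cells exposed 10 h to erastin (37 µM per legend; 20 µg/ml in methods), then fixed in 2.5% glutaraldehyde in 0.1 M Sorenson's buffer pH 7.2 and post-fixed in 1% OsO4. Sections stained with uranyl acetate/lead citrate.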

HCT-116 = assay: Induction of cell death in human HCT116 cells; format: functional
A673 [19] = assay: Induction of cell death in human A673 cells; format: functional, cell-based
[20] = Induction of cell death in human Hs51.T cells; format: functional, cell-based
[21] = Induction of cell death in human EWS502 cells; format: functional, cell-based
HT-1080 [22] = assay: Induction of cell death in human HT1080 cells in presence of MEK inhibitor by trypan blue exclusion method; format: functional, cell-based
[23] = molecular target: Non-selective voltage-gated ion channel VDAC2 (Homo sapiens, UniProt P45880); assay: Binding affinity to human VDAC2
U2OS = assay: Induction of cell death in human U2OS cells; format: functional, cell-based
HeLa [24] = assay: Induction of pro-caspase 3 cleavage in human HeLa cells; format: functional, cell-based; procedure, shortened: as §1
SK-N-MC = assay: Induction of cell death in human SK-N-MC cells; format: functional, cell-based
BJ [25] = assay: Induction of PARP1 cleavage in human BJ cells expressing TERT, LT, ST and RAS G12V mutant genes cells after 14 hrs; format: functional, cell-based
Procedure, shortened: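 BJ-TERT/LT/ST/RASV12 cells (3 × 10^6 per dish) were incubated overnight at 37 °C, 5% CO2, then given erastin for 6–26 h. Untreated cells and staurosporine (6 h) or camptothecin (18 h) served as comparators. Full-length and cleaved PARP1 were detected by western blot.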

BJ [26] = assay: Induction of cell death in human BJ cells expressing TERT, LT, ST and RAS G12V mutant genes cells in presence of MEK 1/2 inhibitor by trypan blue exclusion method; format: functional, cell-based; procedure, shortened: as §3

T1 sequence (P27361 whole entry, looked up): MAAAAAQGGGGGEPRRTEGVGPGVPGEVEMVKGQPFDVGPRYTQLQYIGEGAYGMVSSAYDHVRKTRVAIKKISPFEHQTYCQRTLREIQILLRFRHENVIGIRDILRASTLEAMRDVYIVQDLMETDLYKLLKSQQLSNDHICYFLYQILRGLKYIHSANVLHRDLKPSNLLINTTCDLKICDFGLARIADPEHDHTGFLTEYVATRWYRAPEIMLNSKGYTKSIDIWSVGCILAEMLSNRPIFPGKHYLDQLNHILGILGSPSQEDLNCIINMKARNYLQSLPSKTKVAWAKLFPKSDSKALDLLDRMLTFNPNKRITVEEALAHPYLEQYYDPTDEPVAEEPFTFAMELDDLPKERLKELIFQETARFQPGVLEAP
T1 sequence (P28482 whole entry, looked up): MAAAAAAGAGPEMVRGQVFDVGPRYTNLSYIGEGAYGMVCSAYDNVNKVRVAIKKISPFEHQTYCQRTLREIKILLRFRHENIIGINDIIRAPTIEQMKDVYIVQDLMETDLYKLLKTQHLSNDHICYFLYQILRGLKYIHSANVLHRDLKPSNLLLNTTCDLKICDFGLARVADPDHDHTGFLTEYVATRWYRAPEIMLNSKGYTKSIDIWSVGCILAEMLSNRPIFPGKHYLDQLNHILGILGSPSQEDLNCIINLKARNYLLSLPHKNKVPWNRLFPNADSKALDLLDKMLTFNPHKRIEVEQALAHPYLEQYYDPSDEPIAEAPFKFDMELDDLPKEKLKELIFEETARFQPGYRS
Non-selective voltage-gated ion channel VDAC2, sequence (P45880 whole entry): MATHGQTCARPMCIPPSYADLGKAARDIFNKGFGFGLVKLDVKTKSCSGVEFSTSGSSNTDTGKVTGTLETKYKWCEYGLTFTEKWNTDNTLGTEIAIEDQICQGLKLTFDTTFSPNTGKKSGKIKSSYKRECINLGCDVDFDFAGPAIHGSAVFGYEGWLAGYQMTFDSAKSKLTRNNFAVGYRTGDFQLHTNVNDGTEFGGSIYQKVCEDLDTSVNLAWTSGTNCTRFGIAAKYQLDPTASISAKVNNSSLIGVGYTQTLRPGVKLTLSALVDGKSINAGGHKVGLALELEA

Compound: CCOc1ccccc1-n1c(C(C)N2CCN(C(=O)COc3ccc(Cl)cc3)CC2)nc2ccccc2c1=O (stereo not given) [ERASTIN]
- Activity [1]: 100%
- EC50 ([1]; Homo sapiens, MES-SA): 3 µM
- Activity (BJ [2]): inactive
- Activity (HOS): 100%
- EC50 (HOS; Homo sapiens, HOS): 17 µM
- Activity (BJ [3]): inactive
- Activity (HT-1080 [4]): inactive
- Activity (A673 [5]): inactive
- IC50 (BJ [6]): 2.6 µM
- Activity (BJ [7]): 100%
- Activity (SK-LMS-1): 100%
- EC50 (SK-LMS-1; Homo sapiens, SK-LMS-1): 6 µM
- Activity [8]: 0.12 a.u.
- IC50 (BJ [9]): 0.9 µM
- Activity (HL-60): 0%
- Activity [10]: 0.92 a.u.
- Activity (SW982): 0%
- Activity (SK-ES1): 96%
- EC50 (SK-ES1; Homo sapiens, SK-ES1): 7 µM
- Activity (BJ [11]): Active
- IC50 (HT-1080 [12]): 6 µM
- Activity [13]: 0.1 a.u.
- Activity [14]: 83%
- EC50 ([14]; Homo sapiens): 17 µM
- Activity (HeLa [15]): inactive
- IC50 (HT-1080 [16]): 3.4 µM
- Activity [17]: 71%
- EC50 ([17]; Homo sapiens, MX2): 18 µM
- Activity (BJ [18]): Active
- Activity (HCT-116): 0%
- Activity (A673 [19]): 54%
- EC50 (A673 [19]; Homo sapiens, A673): 30 µM
- Activity [20]: 88%
- EC50 ([20]; Homo sapiens): 12 µM
- Activity [21]: 42%
- EC50 ([21]; Homo sapiens, EWS502): 10 µM
- IC50 (HT-1080 [22]): 2.5 µM
- Kd [23]: 0.112 µM
- Activity (U2OS): 96%
- EC50 (U2OS; Homo sapiens, U2OS): 6 µM
- Activity (HeLa [24]): inactive
- Activity (SK-N-MC): 95%
- EC50 (SK-N-MC; Homo sapiens, SK-N-MC): 10 µM
- Activity (BJ [25]): inactive
- IC50 (BJ [26]): 2 µM
